FGF22 binding-1 – binders of human FGF22 protein, primary screen, FGF22 synaptogenesis inhibitor project, biophysical, thermal shift, single point | Fibroblast growth factor 22 (Homo sapiens), Q9HCT0 | recombinant FGF22 thermal shift, SYPRO orange fluorescence; percent of sucrose octasulfate shift, DMSO zero | hit rate 1.5% among 340,000 | activity (Tm shift, normalised), % at 9.99 µM;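 active = mean Tm shift, scaled 0 neutral to 100 positive control, at about 1.3% or above, every replicate too, limit read from the data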
SIRT5 block – SIRT5 desuccinylase inhibitors, primary screen, biochemical, fluorescence imaging, single point, set 5. NAD-dependent protein deacylase sirtuin-5, mitochondrial (Homo sapiens), Q9NXA8. Purified SirT5, succinyl-peptide AMC, trypsin-coupled fluorescence. inhibition, % at 15 µM. hit rate 1.1% among 330,000; in the data active = inhibition above about 15%
miR122 inh – miR-122 Renilla sensor signal increase in Huh7, primary screen, miR-122 inhibitor project, cell-based, single point, plate reader; hit rate 0.3% among 340,000; Huh7 miR-122 Renilla luciferase sensor, 48 h; neutral wells = 0, positive control = 100; activation (reporter increase), % at 12.5 µM;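 active = mean replicate activation score at least 90 and every replicate individually at or above 90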;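 also: higher luciferase means less miR-122 activity so hits act as miR-122 inhibitors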
S100A4 inh HTS – inhibitors of S100A4-myosin IIA peptide binding, primary screen, biochemical, fluorescence polarization, TAMRA-MyoIIA peptide. Protein S100-A4 (Homo sapiens), P26447. inhibition, % at 10.7 µM. hit rate 0.14% among 360,000;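 active = mean inhibition of at least 70% across replicates, with every replicate also reaching that level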
Target sequence (P26447 whole entry, looked up): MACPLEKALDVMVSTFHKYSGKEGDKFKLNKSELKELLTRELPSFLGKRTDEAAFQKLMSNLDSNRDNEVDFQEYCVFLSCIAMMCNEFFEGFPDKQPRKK
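System – human S100A4 monomer protein, biochemical binding assay · Buffer or medium – Calcium-containing HEPES buffer, pH 7.2 · Timing – 5 min between mix addition and reading · Also added – TAMRA-labelled myosin IIA heavy-chain peptide probe, 5 nM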
E-selectin induc – E-selectin induction in HUVECs, primary screen, imaging, HUVEC, immunofluorescence imaging, single point | P16581 | normalized: neutral wells 0, TNF-alpha wells 100 | activation, % at 7.58 µM | hit rate 0.37% among 260,000 | AID 686992, 2013;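 active = mean E-selectin-positive cell signal at least 10% of the positive control, reached in at least 60% of replicates, without over 20% cell loss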
Target sequence (P16581 whole entry, looked up): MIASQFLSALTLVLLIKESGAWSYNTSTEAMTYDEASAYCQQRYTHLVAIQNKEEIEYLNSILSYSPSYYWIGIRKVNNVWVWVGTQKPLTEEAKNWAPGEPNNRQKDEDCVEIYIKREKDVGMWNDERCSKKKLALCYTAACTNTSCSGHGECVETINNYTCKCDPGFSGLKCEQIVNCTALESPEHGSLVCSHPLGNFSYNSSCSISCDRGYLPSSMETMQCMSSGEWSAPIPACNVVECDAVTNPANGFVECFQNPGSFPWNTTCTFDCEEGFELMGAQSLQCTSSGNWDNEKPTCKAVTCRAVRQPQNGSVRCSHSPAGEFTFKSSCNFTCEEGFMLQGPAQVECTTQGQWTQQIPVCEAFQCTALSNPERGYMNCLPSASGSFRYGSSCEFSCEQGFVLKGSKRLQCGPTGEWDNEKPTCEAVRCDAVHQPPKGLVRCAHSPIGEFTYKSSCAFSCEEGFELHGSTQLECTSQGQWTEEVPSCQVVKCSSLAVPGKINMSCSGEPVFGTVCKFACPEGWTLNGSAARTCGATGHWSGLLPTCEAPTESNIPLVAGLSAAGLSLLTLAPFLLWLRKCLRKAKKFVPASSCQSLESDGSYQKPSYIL
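System: HUVEC / Compound: single concentration / Signal: immunofluorescence imaging / Read-out: percent E-selectin-positive cells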
FGF22 binding-2 – binders of human FGF22 protein, dose response, FGF22 synaptogenesis inhibitor project, biophysical, thermal shift, cherry-pick retest; recombinant FGF22 thermal shift, SYPRO orange fluorescence; thermal shift activity, °C (ΔTm) at 38 µM; hit rate 2% among 1,000; shares compounds with FGF22 binding-1;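 active = fitted rise in melting shift crosses a set limit at or below the top valid dose tested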
FGF22 TSA – binders of human FGF22 protein, dose response, FGF22 synaptogenesis inhibitor project, biophysical, thermal shift, dry powder. 50 tested, under 10 active. AID 743017, 2013. shares compounds with FGF22 binding-1. Tm shift (activity), % at 38 µM. Thermal shift assay, SYPRO orange, melting temperature shift;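 active = compounds whose fitted dose curve of melting temperature shift rises past a set threshold within the tested doses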
TSA no protein – compound-only thermal shift signal without protein, dose response, artefact control for FGF22 binder project, biochemical, cherry-picked samples, RT-PCR instrument; compound-only SYPRO orange thermal shift counter-screen, no protein; shares compounds with FGF22 binding-1; hit rate 2% among 1,000; AC50, µM (top dose mostly 38 µM);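 active = rising signal whose fitted curve reaches the 0.54 level within the top valid dose, showing a melting point, actives reach about 13 µM in these data; inactive = the rest, including activity in the opposite direction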; also: value is where the raw curve crosses a fixed level and not half-maximal
Numbers stand for hits; 0 = inactive; ? = inconclusive; - = no result shown. The list is not random: actives were taken first. Their share in the collection is about 2.5%.

SMILES | FGF22 binding-1 | SIRT5 block | miR122 inh | S100A4 inh HTS | E-selectin induc | FGF22 binding-2 | TSA no protein | others
CC(O)(C(=O)c1ccccc1)c1ccccc1 (centres undefined) | 0 | - | 0 | 0 | 0 | - | -
CN1C(=O)c2cc(NC(=O)c3cccc(F)c3)ccc2OC[C@H]2O[C@@H](CC(=O)NCC3CCCCC3)CC[C@H]21 | 2.3 | 0 | - | 0 | 0 | 0 | 0
COc1ccc(-c2ccc([C@@H]3[C@@H](CO)N4C(=O)CNC[C@@H]34)cc2)cc1 | - | 0 | - | 0 | 0 | - | -
Cc1ccc(C(=O)Nc2nc(=O)n(C(=O)C3CC3)s2)cc1 | 1.3 | 0 | - | 0 | - | 0 | 0
C[C@H]1CCCCO[C@@H](CN(C)S(=O)(=O)c2ccccc2)[C@@H](C)CN([C@@H](C)CO)C(=O)c2cc(NS(C)(=O)=O)ccc2O1 | 0 | 0 | 0 | 0 | 0 | - | -
COc1ccc(NC(=O)N(C)C[C@@H]2Oc3ncc(C#CCN(C)C)cc3C(=O)N([C@@H](C)CO)C[C@@H]2C)cc1 | 0 | 0 | 0 | 0 | 0 | - | -
CC(C)NC(=O)Nc1ccc2c(c1)C(=O)N([C@H](C)CO)C[C@H](C)[C@@H](CN(C)C(=O)NC(C)C)O2 | 1.6 | 0 | 0 | 0 | 0 | 0 | 0
CCOC(=O)C1CCC(CNCc2ccccc2C)CC1 (centres undefined) | 1.6 | 0 | 0 | 0 | 0 | 0 | 0
O=C(OCC(=O)N1CCC(Cc2ccccc2)CC1)c1ccccc1NCCO | 0 | 0 | 0 | 0 | 0 | - | -
Oc1ccc(-c2nc3ccccc3s2)c(O)c1 | 1.3 | 0 | - | 0 | 0 | 0 | 0
C[C@@H]1CN([C@@H](C)CO)C(=O)c2cc(NS(=O)(=O)c3ccc(Cl)cc3)ccc2O[C@@H]1CN(C)S(=O)(=O)c1ccc(F)cc1 | 2.9 | 0 | 0 | 0 | 0 | 0 | 0
COCC(=O)N1CC2(C1)[C@H](c1ccccc1)[C@H](CO)N2Cc1ccccc1OC | 0 | 0 | - | 0 | 0 | - | -
O=S(=O)(Nc1ccccc1OC(F)F)c1ccc(S(=O)(=O)N2CCCC2)cc1 | 3.2 | 0 | 0 | 0 | - | 0 | 0
COc1ccc(CN(C)C[C@H]2Oc3ccc(NC(=O)Cc4ccccc4)cc3C(=O)N([C@H](C)CO)C[C@@H]2C)cc1 | 1.5 | 0 | 0 | 0 | 0 | 0 | 0
Cc1ccnc(NC(=O)CN2C(=O)NC(C)(c3ccc4ccccc4c3)C2=O)c1 (centres undefined) | 0 | 0 | - | 0 | 0 | - | -
COCC#Cc1ccc2c(c1)O[C@H](CN(C)C(=O)c1ccccc1)[C@@H](C)CN([C@@H](C)CO)S2(=O)=O | 8.3 | 0 | 0 | 0 | 0 | 0 | 0
O=C(NCCc1c[nH]c2ccccc12)c1ccc(Cl)cc1 | 2.4 | 0 | 0 | 0 | 0 | 0 | 0 | FGF22 TSA=0
CN1C(=O)c2cc(NC(=O)c3cccc(F)c3)ccc2OC[C@H]2O[C@@H](CC(=O)NCc3ccccc3)CC[C@H]21 | 1.7 | - | 0 | - | 0 | 0 | 0
O=C(C[C@H]1CC[C@@H]2[C@H](COC[C@@H](O)CN2Cc2nccs2)O1)NCc1ccccc1F | 6.6 | 0 | 0 | 0 | 0 | 0 | 0
C[C@H](CO)N1C[C@H](C)[C@@H](CN(C)C(=O)C2CCC2)Oc2cc(-c3ccncc3)ccc2S1(=O)=O | - | - | 0 | - | 0 | - | -
C/C=C/c1ccc2c(c1)O[C@@H](CN(C)C(=O)Nc1cc(F)ccc1F)[C@H](C)CN([C@H](C)CO)S2(=O)=O | 0 | 0 | 0 | 0 | 0 | - | -
Cc1ccccc1-n1ncc2c1CC(C)(C)CC2NC(=O)C1CCC1 (centres undefined) | 1.4 | 0 | 0 | 0 | - | 0 | 0
C[C@H]1CN([C@@H](C)CO)C(=O)c2cccc(NC(=O)Nc3cccc4ccccc34)c2O[C@H]1CN(C)Cc1ccccc1 | 0 | 0 | 0 | 0 | 0 | - | -
Cc1ccc(S(=O)(=O)Nc2ccc3c(c2)C(=O)N([C@@H](C)CO)C[C@@H](C)[C@H](CN(C)Cc2ccc(-c4ccccc4)cc2)O3)cc1 | 0 | 0 | 0 | 0 | 0 | - | -
O=C(O)c1cccc(NS(=O)(=O)c2ccc(-c3ccc(S(=O)(=O)Nc4cccc(C(=O)O)c4)cc3)cc2)c1 | 21 | 0 | - | 0 | - | 0 | 0
SMILES | FGF22 binding-1 | SIRT5 block | miR122 inh | S100A4 inh HTS | E-selectin induc | FGF22 binding-2 | TSA no protein | others
O=C(C1=C[C@H](c2ccc(C(F)(F)F)cc2)C[C@H](OCCCCO)O1)N1CCCCCCC1 | 0 | 0 | - | 0 | - | - | -
N#C[C@@H]1[C@@H](c2ccccc2)[C@H](CO)N1S(=O)(=O)Cc1ccccc1 | 0 | 0 | - | 0 | 0 | - | -
COCC(=O)N(C)C[C@H]1Oc2cc(C#Cc3ccccc3)ccc2S(=O)(=O)N([C@H](C)CO)C[C@H]1C | 6.2 | 0 | 0 | 0 | 0 | 0 | 0
COc1ccc(C(NC(C)=O)c2cc(Cl)c3cccnc3c2O)cc1 (centres undefined) | 0 | 0 | 0 | 0 | 0 | - | -
CCCNC(=O)N(C)C[C@@H]1Oc2cc(C#C[C@@H](C)O)ccc2S(=O)(=O)N([C@@H](C)CO)C[C@@H]1C | 0 | 0 | 0 | 0 | 0 | - | -
CC(C)NC(=O)Nc1ccc2c(c1)C(=O)N([C@H](C)CO)C[C@H](C)[C@@H](CN(C)C(=O)Nc1cccc3ccccc13)O2 | 0 | 0 | 0 | 0 | - | - | -
C[C@H]1CN([C@@H](C)CO)C(=O)c2cccc(NC(=O)Nc3ccc4c(c3)OCO4)c2O[C@H]1CN(C)CC1CCCCC1 | 0 | 0 | 0 | 0 | 0 | - | -
O=C(NCc1ccco1)c1ccc(S(=O)(=O)N2CCCCCC2)cc1 | 0 | 0 | - | 0 | 0 | - | -
Cc1ccccc1-c1ccc([C@H]2[C@@H](CO)N3CCCCN(Cc4cccnc4)C[C@H]23)cc1 | 1.3 | 0 | 0 | ? | 0 | 0 | 0
COc1ccc(NS(=O)(=O)c2ccc(N3CCOCC3)c(NC(=O)c3ccco3)c2)cc1 | 0 | 0 | 0 | 0 | 0 | - | -
CN1CCN(C(=O)C[C@H]2C=C[C@H](NC(=O)c3ccc4c(c3)OCO4)[C@H](CO)O2)CC1 | 1.5 | 0 | - | 0 | 0 | 0 | 0
C[C@H](CO)N1C[C@H](C)[C@H](CN(C)C(=O)c2ccncc2)OCCCC[C@H](C)Oc2ccc(NS(C)(=O)=O)cc2C1=O | 0 | 0 | 0 | 0 | 0 | - | -
COc1ccc(NC(=O)CCCN2C(=O)CN(C)C2=O)c(OC)c1 | 15.3 | 0 | - | 0 | 0 | - | 0
Cc1nc2cc(C(=O)NCc3ccc4c(c3)OCO4)ccc2n1-c1ccc(Br)cc1 | 1.6 | 0 | - | 0 | 0 | 0 | 0
CC(C)(CNS(=O)(=O)c1ccc2c(c1)OCCO2)N1CCOCC1 | 1.4 | 0 | 0 | 0 | - | 0 | 0
CCCC(=O)N1CC2(C1)CN(C(=O)CN1CCOCC1)[C@@H](CO)c1c2c2ccc(OC)cc2n1C | 0 | 0 | - | 0 | 0 | - | -
C[C@H]1CN([C@@H](C)CO)C(=O)c2cc(NC(=O)Cn3cnnn3)ccc2O[C@H]1CN(C)S(=O)(=O)c1cn(C)cn1 | 0 | 0 | 0 | 0 | 0 | - | -
CCc1ccc(NC(=O)c2ccc(-n3cncn3)c([N+](=O)[O-])c2)cc1 | 2.3 | 0 | 0 | 0 | 0 | 0 | 0
